Measured values of several laboratories.
Compare with care: the assays were run in different laboratories.
Target: Serine/threonine-protein kinase haspin (HASPIN, Homo sapiens, UniProt Q8TF76)
Residues used in one study (Q8TF76 1-798): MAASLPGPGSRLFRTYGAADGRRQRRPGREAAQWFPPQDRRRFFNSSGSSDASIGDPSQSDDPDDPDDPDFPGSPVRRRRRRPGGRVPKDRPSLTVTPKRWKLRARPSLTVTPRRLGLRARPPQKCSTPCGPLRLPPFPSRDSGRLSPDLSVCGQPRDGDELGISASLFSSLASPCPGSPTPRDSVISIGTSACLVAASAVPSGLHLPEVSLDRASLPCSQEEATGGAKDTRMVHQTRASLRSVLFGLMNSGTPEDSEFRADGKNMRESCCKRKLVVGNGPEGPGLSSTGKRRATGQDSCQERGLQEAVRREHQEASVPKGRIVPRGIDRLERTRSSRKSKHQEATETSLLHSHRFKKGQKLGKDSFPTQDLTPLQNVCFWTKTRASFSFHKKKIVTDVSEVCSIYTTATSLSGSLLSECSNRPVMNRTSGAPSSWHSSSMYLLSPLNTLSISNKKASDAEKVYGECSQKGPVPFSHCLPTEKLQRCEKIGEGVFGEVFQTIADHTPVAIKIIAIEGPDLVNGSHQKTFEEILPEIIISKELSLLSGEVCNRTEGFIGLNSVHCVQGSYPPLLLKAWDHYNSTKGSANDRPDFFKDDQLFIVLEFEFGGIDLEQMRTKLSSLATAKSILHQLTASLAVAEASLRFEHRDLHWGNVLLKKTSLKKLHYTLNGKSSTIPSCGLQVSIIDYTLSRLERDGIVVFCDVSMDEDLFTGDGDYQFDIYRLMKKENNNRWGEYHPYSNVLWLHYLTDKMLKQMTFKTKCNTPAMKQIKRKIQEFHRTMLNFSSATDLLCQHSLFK

Cn1cc(-c2cc(F)cc(N3CCn4c(cc5c4CCCC5)C3=O)c2CO)cc(Nc2ccc(N3CCN(C4COC4)CC3)cn2)c1=O
inhibition (enzyme activity, inhibitor; 0.1 µM): 8%

C#Cc1n[nH]c2c(-c3cn(C(C)c4ccccn4)c(=O)[nH]c3=O)cc(F)cc12 (stereo not shown)
inhibition (enzyme activity, inhibitor; 1 µM): 18.9%

O=c1[nH]c2ccccc2n1C1CCN(Cc2ccc(-c3[nH]c4cc5ncnc5cc4nc3-c3ccccc3)cc2)CC1
remaining signal (cell-free assay; 0.5 µM): 106%

Nc1ncc(-c2nc(N3CCOCC3)nc(N3CCOCC3)n2)c(C(F)F)n1
remaining binding (binding, competition with immobilised ligand; 10 µM): 71%

Cn1cncc1[C@](O)(COc1ccc(C#N)cc1-c1ccc(OC(F)(F)F)cc1)c1ccc(C#N)cc1
remaining binding (cell-free assay, competition with immobilised ligand; 1 µM): 100%

COc1ncccc1-c1cnn2ccc(N3CCN(C(=O)OC(C)C)CC3)nc12
remaining binding (binding, competition with immobilised ligand; 1 µM): 80%

N#CC1(c2ccccn2)CCN(Cc2cc(C(=O)O)c(=O)n3ccccc23)CC1
remaining binding (cell-free assay, competition with immobilised ligand; 1 µM): 100%

C#Cc1n[nH]c2c(-c3cn([C@@H](C)c4ccccc4)c(=O)[nH]c3=O)cc(F)cc12
inhibition (enzyme activity, inhibitor; 0.1 µM): -5.9%

CC(C)(C)c1cc(C=C(C#N)C#N)cc(Br)c1O
remaining activity (enzyme activity, inhibitor; 0.5 µM): 67.2%

Cn1cc(-c2cccc(N3CCc4c(sc5c4CC(C)(C)C5)C3=O)c2CO)cc(Nc2ccncn2)c1=O
inhibition (enzyme activity, inhibitor; 1 µM): -1%
